Many of the other results were omitted from the sample, so hits are more common in it than they were.
Insulin prom act: TRM-6 insulin promoter activation; actives 0.81% (n = 130,000); activation, % at 2 µM; TRM-6 cells (human fetal islet line), insulin promoter eGFP reporter, imaging; plate-scaled: unstimulated 0, stimulated control 100;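 active = activation at 2 µM above a set limit, confirmed on inspection of the cell images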;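 also: share of cells whose green reporter signal exceeds an intensity cutoff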
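Material: TRM-6 insulin promoter–eGFP reporter cells. Buffer or medium: Low-glucose (5.5 mM) medium with tamoxifen. Probe or stimulus: tamoxifen at 0.75 µM added at seeding for reporter induction. Times: tamoxifen pre-incubation 15 h overnight, then compound exposure 48 h at 37 °C. Detection: high-content imaging of fixed cells with Hoechst nuclear stain.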
* = called active by the depositor.

For CCOc1ccc(C=NC23CN4CN(CN(C4)C2)C3)cc1 the results were Insulin prom act 191*.
For CCCCCCCC(=O)NC(Nc1ccc(S(N)(=O)=O)cc1)C(Cl)(Cl)Cl (centres undefined) the results were Insulin prom act 3.
CCOC(=O)C(=O)Nc1cc(Cl)ccc1C was read as Insulin prom act -4.
Screening CC(C)C(NS(=O)(=O)c1cccs1)C(=O)NCCN1CCN(c2ccccc2)CC1 (centres undefined) returned Insulin prom act -6.
N#Cc1cnn2c(N)c(-c3ccc(Cl)cc3)cnc12 was read as Insulin prom act 9.
For Cc1ccc(C(=O)COC(=O)CNC(=O)c2cccs2)cc1C the results were Insulin prom act -4.
For Cc1cccc(NC2=C(NCCO)C(=O)c3ccccc3C2=O)c1 the results were Insulin prom act -60.
`COc1ccc(C(=O)N2N=C(c3cccc(OC)c3)CC2(O)C(F)(F)F)cc1` (centres undefined) gave Insulin prom act 7.
Screening COc1ccc(OC)c(NC(=O)C2CCCN(S(=O)(=O)c3cccc4nsnc34)C2)c1 (centres undefined) returned Insulin prom act 0.
Cc1csc(Sc2ccc(S(=O)(=O)N3CCCC3)cn2)n1 was read as Insulin prom act -8.
`CCOc1cccc(CNc2ccc(O)cc2)c1OCc1ccc(Cl)cc1Cl` gave Insulin prom act 91*.
Cc1ccc(OCn2c(=O)sc3ccccc32)cc1 was read as Insulin prom act 437*.
CSCCC(NC(=O)c1ccc(C(C)(C)C)cc1)C(=O)O (centres undefined) was read as Insulin prom act 144.
`CCc1ccc(C2=NN(CCC(=O)NC(C)CCc3ccccc3)C(=O)CC2)cc1` (centres undefined) gave Insulin prom act 107.
For CCNC(=S)N(CCc1c(C)[nH]c2ccccc12)Cc1cc(OC)c(OC)c(OC)c1 the results were Insulin prom act -10.
Screening O=C(c1ccccc1C(=O)N1CCN(c2ccccc2F)CC1)N1CCN(c2ccccc2F)CC1 returned Insulin prom act 0.
For CCOC(=O)C(C)Sc1ncnc2c1nnn2-c1ccc(F)cc1 (centres undefined) the results were Insulin prom act -9.
COc1ccc(/C(=C/c2ccc(OC(F)F)c(OC)c2)C(=O)O)cc1OC was read as Insulin prom act -7.
For CN1CCN(C(c2ccccc2)c2nnnn2Cc2ccccc2)CC1 (centres undefined) the results were Insulin prom act 0.
CCOc1ccccc1NC(=O)COC(=O)CSc1ccc(Cl)cc1 was read as Insulin prom act -8.
CCC(=O)Nc1cc(C(=O)OC(C(=O)c2ccc(C)c(C)c2)c2ccccc2)ccc1C (centres undefined) was read as Insulin prom act -6.
Screening Cc1ccsc1/C=N/NC(=O)CNC(=O)c1cccc([N+](=O)[O-])c1C returned Insulin prom act 8.
For O=C(COC(=O)c1cc(Br)ccc1O)Nc1cc(S(=O)(=O)N2CCCC2)ccc1Cl the results were Insulin prom act 9.
For C=CCNC(=O)/C(C#N)=C/c1cn(-c2ccccc2)nc1-c1cccs1 the results were Insulin prom act 7.
`CCN(CC(=O)NC1CCS(=O)(=O)C1)C(=O)/C=C/c1cccs1` (centres undefined) gave Insulin prom act 117.
O=S(=O)(NCc1csc(-c2cccnc2)n1)c1cccs1 was read as Insulin prom act 50.
Screening Cc1cccc(-c2nc(CN3CCCC(C(=O)NC4CCC(C)CC4)C3)c(C)o2)c1 (centres undefined) returned Insulin prom act 136*.
O=C(/C=C/c1ccc([N+](=O)[O-])cc1)N(c1ccccn1)C1CCCCC1 was read as Insulin prom act 0.
For O=S(=O)(NCc1cccnc1)c1ccc(Cl)c(Cl)c1 the results were Insulin prom act -9.
For O=C(Cn1cccc1C(=O)c1ccccc1)NCc1cccc(Cl)c1 the results were Insulin prom act 387*.
`CCN(CC)CCNC(C(=O)Nc1cccc(C(C)=O)c1)c1ccccc1` (centres undefined) gave Insulin prom act 7.
`O=C(Nc1nc2ccccc2[nH]1)c1cc2ccccc2o1` gave Insulin prom act 0.
`Nc1c(Cl)nc(-c2ccccc2)nc1Cl` gave Insulin prom act 0.
O=C(c1cccc(-c2ccc(O)cc2)c1)N1CCN(c2ccc(F)cc2)CC1 was read as Insulin prom act -68.
For CCCC(=O)C1=C(O)C(C(=O)OC)C(C)(C)CC1=NC(C)C (centres undefined) the results were Insulin prom act 480*.
`Cc1c(-c2ccc(F)cc2)[n+](=O)c2c(n1[O-])CCCCC2` gave Insulin prom act -8.
Screening Cc1ccc(S(=O)(=O)Nc2cc(Cl)c(O)cc2C)cc1 returned Insulin prom act 9.
Cc1ccc(S(=O)(=O)N2CCN(C(=O)CN3CCOCC3)C2C(C)C)cc1 (centres undefined) was read as Insulin prom act 500*.
`CCN(C(=O)CSc1nnc(-c2cccs2)o1)C1CCS(=O)(=O)C1` (centres undefined) gave Insulin prom act 133.
For CNC(=S)N(Cc1cccs1)Cc1cc2cc(OC)c(OC)cc2[nH]c1=O the results were Insulin prom act 3.
CC(=O)N/C(=C\c1ccc(F)cc1)C(=O)N(C)C was read as Insulin prom act -6.
`CN(C(=S)Nc1ccccc1)c1ccccc1` gave Insulin prom act -7.
`Cc1ccc(S(=O)(=O)CC(=O)Nc2ccc(Cl)cn2)cc1` gave Insulin prom act -82.
`Brc1ccc(CSc2nnc(-c3ccccn3)n2Cc2ccco2)cc1` gave Insulin prom act 0.
`O=C(c1ccccc1)c1ccc(OCC(O)CN2CCOCC2)cc1` (centres undefined) gave Insulin prom act 233.
Screening CCOC(=O)c1[nH]c2c(c1-c1ccc(OC)cc1)C(=O)CC(c1ccc(OC)c(OC)c1)C2 (centres undefined) returned Insulin prom act 152.
Screening CC(=O)c1ccc(NC(=O)Nc2ccccc2)cc1 returned Insulin prom act 0.
`COC(=O)c1cn(NC(=O)c2ccc([N+](=O)[O-])c(C)c2)c(=O)c2ccccc12` gave Insulin prom act 320*.
`CC(C)c1ccccc1NS(=O)(=O)N(C)C` gave Insulin prom act 380*.
For Cc1ccc(-c2nnn(CC(=O)N(Cc3ccccc3F)C(C(=O)NC3CCCC3)c3ccncc3)n2)o1 (centres undefined) the results were Insulin prom act 231.
`Cc1cccc2nc(-c3ccccc3)nc(N3CCC(O)(c4ccc(Cl)cc4)CC3)c12` gave Insulin prom act 454*.
`CC(C)CCN1CCN(CC(c2ccccc2)c2ccccc2)CC1CCO` (centres undefined) gave Insulin prom act 8.
`O=C(N/C(=C\c1cccs1)C(=O)N1CCOCC1)c1cccs1` gave Insulin prom act -78.
Cc1cccc(OCc2nnc(SCC(=O)Nc3cccc(C(=O)N4CCOCC4)c3)o2)c1C was read as Insulin prom act 0.
Screening O=C(O)c1cc(S(=O)(=O)Nc2ccc3c(c2)OCCO3)c(Cl)cc1Cl returned Insulin prom act 150*.
Cc1c(=O)n(OCc2cccc(F)c2)c2ccccc2[n+]1[O-] was read as Insulin prom act 132*.
COc1ccc(-c2ccc3c(n2)sc2c(=O)[nH]c(=O)[nH]c23)cc1OC was read as Insulin prom act 136.
Screening O=C(NN=C(Cc1ccccc1)Cc1ccccc1)C1CC1 returned Insulin prom act 0.
